*1 amine or outer side, *2 acyl side, *3 side chain or, on linkers, in order; H or OH if unused. Where a SMILES comes first, the peptide text is derived from it. Bridges are numbered along the chain shown (N, C = ends). [ ]: non-standard residue; d: D form. Cys(O)(CH2CO) = O=C([C@H](C[S+]([O-])CC(=O)[*:3])N[*:1])[*:2]; X2 = C[C@H](O)[C@H](C(=O)[*:2])N(c1cccc(CC[*:3])c1)[*:1]
Biological target: Integrin alpha-IIb/beta-3 (Homo sapiens, UniProt P05106+P08514)
Assay: The compound was tested for the inhibition of fibrinogen receptor
Format: protein-complex assay
Procedure, shortened: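 Solid-phase ELISA: human fibrinogen (10 µg/mL) coated, BSA-blocked; samples plus purified human platelet GPIIbIIIa (40 µg/mL) incubated 1 h at room temperature. Bound receptor detected with anti-GPIIbIIIa antibody AP3 (1 µg/mL, 1 h), then goat anti-mouse HRP (1 h); OPD/H2O2 at pH 5, stopped with H2SO4, absorbance 492-405 nm. IC50 from four-parameter fit; n ≥ 3.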

Integrin alpha-IIb/beta-3, sequence (P05106 27-788 limits assumed): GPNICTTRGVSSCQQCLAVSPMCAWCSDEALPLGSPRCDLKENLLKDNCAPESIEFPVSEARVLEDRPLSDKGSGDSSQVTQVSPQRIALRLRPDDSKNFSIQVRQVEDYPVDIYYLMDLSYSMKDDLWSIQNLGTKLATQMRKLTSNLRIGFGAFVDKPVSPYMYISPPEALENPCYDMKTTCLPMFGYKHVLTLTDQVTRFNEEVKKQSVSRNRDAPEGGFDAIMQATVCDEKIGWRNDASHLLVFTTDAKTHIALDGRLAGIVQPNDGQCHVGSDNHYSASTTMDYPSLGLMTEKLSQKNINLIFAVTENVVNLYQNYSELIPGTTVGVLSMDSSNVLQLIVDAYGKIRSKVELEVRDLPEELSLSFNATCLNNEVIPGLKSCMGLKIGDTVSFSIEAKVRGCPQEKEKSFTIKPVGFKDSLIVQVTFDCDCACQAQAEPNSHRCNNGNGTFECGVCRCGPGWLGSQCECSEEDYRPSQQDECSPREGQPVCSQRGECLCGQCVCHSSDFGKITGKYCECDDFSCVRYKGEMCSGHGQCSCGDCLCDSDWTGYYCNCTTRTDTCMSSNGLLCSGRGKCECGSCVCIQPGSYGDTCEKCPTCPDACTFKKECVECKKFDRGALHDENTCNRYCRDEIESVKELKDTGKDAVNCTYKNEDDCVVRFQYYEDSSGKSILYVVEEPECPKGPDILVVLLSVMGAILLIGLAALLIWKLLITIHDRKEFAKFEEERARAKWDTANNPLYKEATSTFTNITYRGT
Integrin alpha-IIb/beta-3, sequence (P08514 32-887 limits assumed): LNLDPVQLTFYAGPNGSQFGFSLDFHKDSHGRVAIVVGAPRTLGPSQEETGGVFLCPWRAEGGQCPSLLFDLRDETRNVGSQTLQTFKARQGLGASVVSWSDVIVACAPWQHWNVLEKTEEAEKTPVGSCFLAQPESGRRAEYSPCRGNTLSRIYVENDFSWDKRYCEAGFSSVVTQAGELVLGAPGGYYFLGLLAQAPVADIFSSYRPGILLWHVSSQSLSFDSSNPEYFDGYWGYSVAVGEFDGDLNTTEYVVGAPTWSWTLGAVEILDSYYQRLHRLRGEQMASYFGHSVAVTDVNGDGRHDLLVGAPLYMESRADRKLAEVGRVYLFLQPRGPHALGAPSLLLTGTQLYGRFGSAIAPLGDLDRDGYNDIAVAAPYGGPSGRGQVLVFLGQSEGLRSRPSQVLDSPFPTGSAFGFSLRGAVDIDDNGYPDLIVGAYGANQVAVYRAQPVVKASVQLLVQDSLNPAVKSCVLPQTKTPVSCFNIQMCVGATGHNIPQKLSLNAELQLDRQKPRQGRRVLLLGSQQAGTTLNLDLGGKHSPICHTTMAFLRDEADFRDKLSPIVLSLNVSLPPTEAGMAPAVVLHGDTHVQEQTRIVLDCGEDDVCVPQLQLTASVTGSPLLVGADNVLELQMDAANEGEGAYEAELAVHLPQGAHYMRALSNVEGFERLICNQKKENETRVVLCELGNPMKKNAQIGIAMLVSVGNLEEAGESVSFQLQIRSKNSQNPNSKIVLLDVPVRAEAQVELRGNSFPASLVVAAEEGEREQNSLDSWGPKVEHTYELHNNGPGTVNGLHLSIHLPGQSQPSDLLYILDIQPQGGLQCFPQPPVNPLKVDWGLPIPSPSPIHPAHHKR
Integrin alpha-IIb/beta-3, sequence (P08514 891-1039 limits assumed): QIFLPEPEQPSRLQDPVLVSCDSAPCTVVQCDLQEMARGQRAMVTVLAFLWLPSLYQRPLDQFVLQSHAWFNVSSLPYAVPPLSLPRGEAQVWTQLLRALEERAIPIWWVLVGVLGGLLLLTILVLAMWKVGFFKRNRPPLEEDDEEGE

Row | SMILES | IC50 [nM]
1 | N=C(N)NCCC[C@@H]1NC(=O)[C@H](CC(=O)O)NC(=O)C[S+]([O-])C[C@@H](C(=O)O)NC(=O)[C@H](CC(=O)O)NC(=O)CNC1=O (stereo not given in full) (DRGD[Cys(O)(CH2CO)]-OH; lactam N-5) | 6
2 | N=C(N)NCCC[C@@H]1NC(=O)[C@@H](Cc2c[nH]c3ccccc23)NC(=O)CSC[C@@H](C(=O)O)NC(=O)[C@H](CC(=O)O)NC(=O)CNC1=O | 29
3 | CC(C)C[C@H](NC(=O)[C@H](CC(=O)O)NC(=O)CNC(=O)[C@H](CCCN=C(N)N)NC(=O)CN)C(=O)O (H-GRGDL-OH) | 500
4 | C[C@@H]1NC(=O)C[S+]([O-])C[C@@H](C(=O)O)NC(=O)[C@H](CC(=O)O)NC(=O)CNC(=O)[C@H](CCCN=C(N)N)NC1=O (stereo in doubt; 68B) | 4.7
5 | N=C(N)NCCC[C@@H]1NC(=O)[C@H](CCC(=O)O)NC(=O)C[S+]([O-])C[C@@H](C(=O)O)NC(=O)[C@H](CC(=O)O)NC(=O)CNC1=O (stereo in doubt; 73A) | 4.7
6 | N=C(N)NCCC[C@@H]1NC(=O)[C@@H](CCC(=O)O)NC(=O)CSC[C@@H](C(=O)O)NC(=O)[C@H](CC(=O)O)NC(=O)CNC1=O | 260
7 | N=C(N)NCCC[C@@H]1NC(=O)CNC(=O)C(c2cccc(C(F)(F)F)c2)SC[C@@H](C(=O)O)NC(=O)[C@H](CC(=O)O)NC(=O)CNC1=O (stereo in doubt; 24A) | 35
8 | CC(C)C[C@H](NC(=O)[C@H](CC(=O)O)NC(=O)CNC(=O)[C@@H](N)CCCN=C(N)N)C(=O)O (H-RGDL-OH) | 105
9 | CSCC[C@@H]1NC(=O)CSC[C@@H](C(=O)O)NC(=O)[C@H](CC(=O)O)NC(=O)CNC(=O)[C@H](CCCNC(=N)N)NC1=O | 4
10 | N=C(N)NCCC[C@@H]1NC(=O)CSC[C@@H](C(=O)O)NC(=O)[C@H](CC(=O)O)NC(=O)CNC1=O ({CH2CO}-RGDC-OH; thioether N-4) | 132
11 | N=C(N)NCCC[C@@H]1NC(=O)CNC(=O)C(c2ccccc2C(F)(F)F)SC[C@@H](C(=O)O)NC(=O)[C@H](CC(=O)O)NC(=O)CNC1=O (stereo in doubt; 20A) | 23
12 | C[C@@H](O)[C@@H]1NC(=O)CSC[C@@H](C(=O)O)NC(=O)[C@H](CC(=O)O)NC(=O)CNC(=O)[C@H](CCCN=C(N)N)NC1=O | 1.3
13 | N=C(N)NCCC[C@@H]1NC(=O)CNC(=O)C(c2ccc(C(F)(F)F)cc2)SC[C@@H](C(=O)O)NC(=O)[C@H](CC(=O)O)NC(=O)CNC1=O (stereo in doubt; 22A) | 180
14 | NCCC[C@@H]1NC(=O)CSC[C@@H](C(=O)O)NC(=O)[C@H](CC(=O)O)NC(=O)CNC(=O)[C@H](CCCN=C(N)N)NC1=O | 5.6
15 | N=C(N)NCCC[C@@H]1NC(=O)CNC(=O)C(c2cccc3ccccc23)SC[C@@H](C(=O)O)NC(=O)[C@H](CC(=O)O)NC(=O)CNC1=O (stereo in doubt; 17A) | 5.3
16 | N=C(N)NCCC[C@@H]1NC(=O)CNC(=O)CSC[C@@H](C(=O)O)NC(=O)[C@H](CC(=O)O)NC(=O)CNC1=O ({CH2CO}-GRGDC-OH; thioether N-5) | 4.2
17 | N=C(N)NCCC[C@@H]1NC(=O)[C@@H](CCCN)NC(=O)CSC[C@@H](C(=O)O)NC(=O)[C@H](CC(=O)O)NC(=O)CNC1=O | 31
18 | N=C(N)NCCC[C@@H]1NC(=O)[C@H](CC(N)=O)NC(=O)CSC[C@@H](C(=O)O)NC(=O)[C@H](CC(=O)O)NC(=O)CNC1=O ({CH2CO}-NRGDC-OH; thioether N-5) | 2.7
19 | N=C(N)NCCC[C@@H]1NC(=O)CNC(=O)C[S+]([O-])C[C@@H](C(=O)O)NC(=O)[C@H](CC(=O)O)NC(=O)CNC1=O (stereo in doubt; 66A) | 1.4
20 | N=C(N)NCCC[C@@H]1NC(=O)[C@H](Cc2ccc(O)cc2)NC(=O)CSC[C@@H](C(=O)O)NC(=O)[C@H](CC(=O)O)NC(=O)CNC1=O ({CH2CO}-YRGDC-OH; thioether N-5) | 1.5

Row | SMILES | IC50 [nM]
21 | N=C(N)NCCC[C@@H]1NC(=O)[C@@H](CCCCN)NC(=O)CSC[C@@H](C(=O)O)NC(=O)[C@H](CC(=O)O)NC(=O)CNC1=O | 20
22 | N=C(N)NCCC[C@@H]1NC(=O)[C@H]2CCCN2C(=O)CSC[C@@H](C(=O)O)NC(=O)[C@H](CC(=O)O)NC(=O)CNC1=O ({CH2CO}-[dP]RGDC-OH; thioether N-5) | 11.4
23 | N=C(N)NCCC[C@@H]1NC(=O)[C@H](CO)NC(=O)CSC[C@@H](C(=O)O)NC(=O)[C@H](CC(=O)O)NC(=O)CNC1=O | 4
24 | CC(C)(C)C[C@H]1NC(=O)CSC[C@@H](C(=O)O)NC(=O)[C@H](CC(=O)O)NC(=O)CNC(=O)[C@H](CCCN=C(N)N)NC1=O | 22
25 | CCCC1SC[C@@H](C(=O)O)NC(=O)[C@H](CC(=O)O)NC(=O)CNC(=O)[C@H](CCCNC(=N)N)NC(=O)CNC1=O (stereo in doubt; 23B) | 5.4
26 | CC[C@H](C)[C@@H]1NC(=O)CSC[C@@H](C(=O)O)NC(=O)[C@H](CC(=O)O)NC(=O)CNC(=O)[C@H](CCCN=C(N)N)NC1=O | 6
27 | C[C@H](O)[C@H]1Nc2cccc(c2)CCSC[C@@H](C(=O)O)NC(=O)[C@H](CC(=O)O)NC(=O)CNC(=O)[C@H](CCCN=C(N)N)NC1=O (H-[X2]RGDC-OH; thioether 1-5) | 7
28 | N=C(N)NCCC[C@@H]1NC(=O)c2cccc(c2)CSC[C@@H](C(=O)O)NC(=O)[C@H](CC(=O)O)NC(=O)CNC1=O | 19
29 | C[C@H]1NC(=O)CSC[C@@H](C(=O)O)NC(=O)[C@H](CC(=O)O)NC(=O)CNC(=O)[C@H](CCCNC(=N)N)NC1=O ({CH2CO}-[dA]RGDC-OH; thioether N-5) | 9.5
30 | C[C@@H]1NC(=O)C[S+]([O-])C[C@@H](C(=O)O)NC(=O)[C@H](CC(=O)O)NC(=O)CNC(=O)[C@H](CCCN=C(N)N)NC1=O (stereo in doubt; 68A) | 1.6
31 | NCCCC[C@@H]1NC(=O)CSC[C@@H](C(=O)O)NC(=O)[C@H](CC(=O)O)NC(=O)CNC(=O)[C@H](CCCN=C(N)N)NC1=O | 7.5
32 | N=C(N)NCCC[C@@H]1NC(=O)[C@H](Cc2c[nH]c3ccccc23)NC(=O)CSC[C@@H](C(=O)O)NC(=O)[C@H](CC(=O)O)NC(=O)CNC1=O | 4
33 | N=C(N)NCCC[C@@H]1NC(=O)[C@@H](CC(N)=O)NC(=O)CSC[C@@H](C(=O)O)NC(=O)[C@H](CC(=O)O)NC(=O)CNC1=O ({CH2CO}-[dN]RGDC-OH; thioether N-5) | 35
34 | N=C(N)NCCC[C@@H]1NC(=O)[C@@H]2CCCN2C(=O)CSC[C@@H](C(=O)O)NC(=O)[C@H](CC(=O)O)NC(=O)CNC1=O ({CH2CO}-PRGDC-OH; thioether N-5) | 1
35 | N=C(N)NCCC[C@@H]1NC(=O)[C@@H](Cc2c[nH]cn2)NC(=O)CSC[C@@H](C(=O)O)NC(=O)[C@H](CC(=O)O)NC(=O)CNC1=O | 6.8
36 | CC(=O)NCC(=O)N[C@@H](CCCNC(=N)N)C(=O)NCC(=O)N[C@@H](CC(=O)O)C(=O)N[C@H](C(N)=O)C(C)C (Ac-GRGDV-NH2) | 434
37 | CC(C)[C@@H]1NC(=O)CSC[C@@H](C(=O)O)NC(=O)[C@H](CC(=O)O)NC(=O)CNC(=O)[C@H](CCCN=C(N)N)NC1=O | 2
38 | N=C(N)NCCC[C@@H]1NC(=O)[C@H](CCC(=O)O)NC(=O)CSC[C@@H](C(=O)O)NC(=O)[C@H](CC(=O)O)NC(=O)CNC1=O | 15
39 | NCC(=O)N[C@@H](CCCN=C(N)N)C(=O)NCC(=O)N[C@@H](CC(=O)O)C(=O)N[C@@H](Cc1ccc(O)cc1)C(=O)O (H-GRGDY-OH) | 240
40 | N=C(N)NCCC[C@@H]1NC(=O)CNC(=O)[C@H](Cc2ccccc2)SC[C@@H](C(=O)O)NC(=O)[C@H](CC(=O)O)NC(=O)CNC1=O | 14

Source: ChEMBL document CHEMBL1126061, “Cyclic RGD peptide analogues as antiplatelet antithrombotics” (J Med Chem, 1992)
